Bioassay records as filed in PubChem BioAssay.
Most compounds without a hit are left out; they make up all but 3.8% or so of the library.
Kir21 block: Kir2.1 (mouse) channel inhibition; P35561; HEK293-Kir2.1, FluxOR thallium flux fluorescence; hits give low values; B-score at 10 µM; actives 0.85% (n = 310,000); AID 1672;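 active = fluorescence ratio B-score at or below minus 3 SD of library scores, with starting-brightness B-score within 2 SD, cut at about -4.2 in these data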;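 also: channel flux triggered by added potassium and thallium sulfate stimulus; B-score of peak minus minimum fluorescence over baseline after thallium stimulus; more negative B-score means stronger Kir2.1 block with less thallium influx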
Target sequence (P35561 whole entry, looked up): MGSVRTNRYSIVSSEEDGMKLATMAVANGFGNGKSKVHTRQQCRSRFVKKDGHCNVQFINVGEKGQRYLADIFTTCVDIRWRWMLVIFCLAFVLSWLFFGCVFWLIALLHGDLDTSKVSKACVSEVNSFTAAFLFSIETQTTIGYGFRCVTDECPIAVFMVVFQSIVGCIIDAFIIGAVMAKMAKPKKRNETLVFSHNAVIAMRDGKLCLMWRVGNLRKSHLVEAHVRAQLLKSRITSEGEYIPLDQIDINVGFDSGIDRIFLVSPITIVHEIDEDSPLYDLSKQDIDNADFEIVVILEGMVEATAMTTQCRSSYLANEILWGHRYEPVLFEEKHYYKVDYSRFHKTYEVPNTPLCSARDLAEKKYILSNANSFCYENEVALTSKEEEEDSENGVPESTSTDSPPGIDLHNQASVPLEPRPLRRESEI
KCNK3 block: human KCNK3 channel inhibition, primary screen; O14649; CHO-KCNK3 thallium flux, FluxOR fluorescence; hits give low values; B-score at 10 µM; actives 0.84% (n = 340,000); AID 602410;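 active = B-score under library mean minus 4 SD, starting fluorescence ratio at most library mean plus 5 SD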;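 also: more negative B-score means stronger inhibition of thallium flux through KCNK3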
hERG rescue: hERG (human) protection from proarrhythmic block. Q12809. CHO-hERG, FluxOR thallium flux, dofetilide IC70 present. activation (rescue from dofetilide block), less the hit threshold, % at 10 µM. actives 0.51% (n = 310,000). AID 1511;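 active = activation above the mean of controls blocked by dofetilide plus 5 SD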;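 also: thallium influx through hERG after potassium depolarization seen as dye fluorescence rise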
KCNK9 block: blocks the human KCNK9 two-pore domain potassium channel; actives 1.2% (n = 310,000); HEK293 KCNK9, FluxOR thallium flux fluorescence; hits give low values; B-score at 10 µM; AID 488922; Q9NPC2;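 active = ratio B-score over 3 SD below the library mean, with starting fluorescence within 5 SD of its mean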;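 also: negative B-score means less thallium flux so channel inhibition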
KCNQ1 block: human KCNQ1 channel inhibition | P51787 | CHO-K1 KCNQ1, FluxOR thallium flux fluorescence; hits give high values | B-score at 10 µM | actives 1.3% (n = 310,000) | AID 2642;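 active = compounds whose thallium flux B-score, printed positive for inhibition, exceeds three library SD while starting fluorescence stays within three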;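 also: channel opened by potassium depolarization with thallium stimulus after 20 min compound exposure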
KCNQ1 pot: human KCNQ1 channel potentiation or activation; CHO-K1 KCNQ1, thallium flux FluxOR fluorescence; hits give high values; B-score at 10 µM; actives 0.35% (n = 310,000); P51787;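 active = fluorescence ratio B-score, a plate-corrected score, at least three library SD, with initial intensity B-score within 5 SD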
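Material: CHO-K1 cells stably expressing KCNQ1. Medium: assay buffer for compound exposure, DMSO matched across wells. Reagent: K+/Tl+ depolarizing stimulus. Compound dosing: single-concentration screen. Times: 37 °C overnight plating, 90-min dark dye load, 20-min compound pretreatment. Technique: FluxOR Tl+ flux fluorescence.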
KCNK3 confirm: human KCNK3 channel inhibition, confirmation assay. shares compounds with KCNK3 block. CHO-KCNK3 thallium flux, FluxOR fluorescence; 0% buffer, 100% carvedilol maximal block. ratio percent of control, % at 10 µM. actives 99% (n = 2,400). AID 651638;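 active = ratio percent of control, averaged over triplicates, above buffer control mean plus 5 SD, cut at about 64% in these data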;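 also: ratio is the fluorescence rise from min to max over baseline after thallium stimulus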
KCNK3 uninduced: counter-screen for KCNK3 inhibitors: effect in non-induced cells | shares compounds with KCNK3 block | non-induced KCNK3 parental cells, FluxOR thallium flux; hits give low values | thallium flux ratio (lower = more inhibition) at 10 µM | actives 40% (n = 2,400) | AID 651747;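 active = thallium flux ratio, averaged over three wells, more than 5 SD below the buffer control mean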;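 also: host cells are CHO cells without KCNK3 induction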
Hits are given with their value.

For Nc1ccc(Oc2ccc3nc(-c4ccccc4)c(-c4ccccc4)nc3c2)cc1 the results were Kir21 block inactive, KCNK3 block inactive, hERG rescue inactive, KCNK9 block inactive, KCNQ1 block inactive and KCNQ1 pot inactive.
For CCc1c(-c2ccccc2)nc2nc(C)c(C)nn12 the results were Kir21 block inactive, KCNK3 block -8.91, hERG rescue inactive, KCNK9 block inactive, KCNQ1 block inactive, KCNQ1 pot inactive, KCNK3 confirm 104.3 and KCNK3 uninduced 0.139.
Screening CC(C)C(CCNC(=O)CC(Cc1ccccc1)c1ccco1)c1ccco1 (centres undefined) returned Kir21 block inactive, KCNK3 block -9.4, hERG rescue inactive, KCNK9 block inactive, KCNQ1 block inactive, KCNQ1 pot inactive, KCNK3 confirm 120 and KCNK3 uninduced 0.15.
Screening c1ccc(SCc2cc(-c3ccccc3)no2)cc1 returned Kir21 block inactive, KCNK3 block -10.2, hERG rescue inactive, KCNK9 block inactive, KCNQ1 block inactive, KCNQ1 pot inactive, KCNK3 confirm 99.7 and KCNK3 uninduced inactive.
CC(C)NC(=O)c1ccc(CN2CCC(Cc3ccccc3)CC2)cc1 was read as Kir21 block inactive, KCNK3 block inactive, hERG rescue inactive, KCNK9 block inactive, KCNQ1 block inactive and KCNQ1 pot inactive.
`COc1cc2cc(CN(Cc3cccs3)C(=S)Nc3ccc(C)cc3)c(=O)[nH]c2cc1OC` gave Kir21 block inactive, KCNK3 block inactive, hERG rescue inactive, KCNK9 block inactive, KCNQ1 block inactive and KCNQ1 pot inactive.
For C=CCN(c1nc(C)cc(OC)n1)S(=O)(=O)c1ccccc1 the results were Kir21 block -7.94, KCNK3 block -9.23, hERG rescue inactive, KCNK9 block inactive, KCNQ1 block inactive, KCNQ1 pot inactive, KCNK3 confirm 107.0 and KCNK3 uninduced inactive.
`COc1cccc(C(=O)COc2cccc(NC(=O)c3ccco3)c2)c1` gave Kir21 block inactive, KCNK3 block -10, hERG rescue inactive, KCNK9 block -7.3, KCNQ1 block inactive, KCNQ1 pot inactive, KCNK3 confirm 120 and KCNK3 uninduced 0.14.
O=C(CSC1=N/C(=C/c2ccco2)C(=O)N1c1ccc(OC(F)F)cc1)NC1CCS(=O)(=O)C1 (centres undefined) was read as Kir21 block inactive, KCNK3 block -8.91, hERG rescue inactive, KCNK9 block inactive, KCNQ1 block inactive, KCNQ1 pot inactive, KCNK3 confirm 83.0 and KCNK3 uninduced inactive.
`O=C(Nc1cccc(-c2cn3ccccc3n2)c1)c1ccccc1` gave Kir21 block inactive, KCNK3 block -12, hERG rescue inactive, KCNK9 block inactive, KCNQ1 block inactive, KCNQ1 pot inactive, KCNK3 confirm 112 and KCNK3 uninduced inactive.
Screening CCOC(=O)c1cnc(-n2nc(C)cc2C)nc1NC1CCCC1 returned Kir21 block inactive, KCNK3 block -9.39, hERG rescue inactive, KCNK9 block inactive, KCNQ1 block inactive, KCNQ1 pot inactive, KCNK3 confirm 131.0 and KCNK3 uninduced 0.107.
O=C(NC1CCCC1)C(c1cccnc1)N(Cc1ccccc1)C(=O)c1csnn1 (centres undefined) was read as Kir21 block inactive, KCNK3 block inactive, hERG rescue inactive, KCNK9 block inactive, KCNQ1 block inactive and KCNQ1 pot inactive.
O=C(NCCNC(=O)c1cc(Cl)ccc1Cl)c1ccco1 was read as Kir21 block inactive, KCNK3 block inactive, hERG rescue inactive, KCNK9 block inactive, KCNQ1 block inactive and KCNQ1 pot inactive.
Screening O=C(COC(=O)c1cc(-c2ccccc2)nc2ccccc12)Nc1ccc2c(c1)OCO2 returned Kir21 block inactive, KCNK3 block inactive, hERG rescue inactive, KCNK9 block inactive, KCNQ1 block inactive and KCNQ1 pot inactive.
For CC(C)(C)c1ccc(/C=C/C(=O)N2CCCCC2)cc1 the results were Kir21 block inactive, KCNK3 block -8.9, hERG rescue inactive, KCNK9 block inactive, KCNQ1 block inactive, KCNQ1 pot inactive, KCNK3 confirm 108 and KCNK3 uninduced inactive.
`CC(=O)c1cccc(NC(=O)C2C(c3ccccc3)C2(Cl)Cl)c1` (centres undefined) gave Kir21 block inactive, KCNK3 block inactive, hERG rescue inactive, KCNK9 block inactive, KCNQ1 block inactive and KCNQ1 pot inactive.
`O=C(COC(=O)c1ccc2c(c1)OCO2)Nc1nc(-c2ccccc2)cs1` gave Kir21 block inactive, KCNK3 block inactive, hERG rescue inactive, KCNK9 block inactive, KCNQ1 block inactive and KCNQ1 pot inactive.
Screening CC1CCCC(C)N1S(=O)(=O)c1ccc(NC(=O)c2ccccc2C(=O)N2CCOCC2)cc1 (centres undefined) returned Kir21 block inactive, KCNK3 block -11.7, hERG rescue inactive, KCNK9 block inactive, KCNQ1 block inactive, KCNQ1 pot inactive, KCNK3 confirm 91.0 and KCNK3 uninduced inactive.
Cc1nc(CN(C)C(=O)c2cc(COc3c(F)cccc3F)on2)cs1 was read as Kir21 block inactive, KCNK3 block inactive, hERG rescue inactive, KCNK9 block inactive, KCNQ1 block inactive and KCNQ1 pot inactive.
Screening CN(C(=O)c1ccoc1)c1ccc2ccccc2c1 returned Kir21 block inactive, KCNK3 block -10.1, hERG rescue inactive, KCNK9 block inactive, KCNQ1 block inactive, KCNQ1 pot inactive, KCNK3 confirm 54.7 and KCNK3 uninduced inactive.
For Cc1ccc(C(=O)Nc2ccc(F)cc2)cc1NC1=NC2CS(=O)(=O)CC2S1 (centres undefined) the results were Kir21 block inactive, KCNK3 block inactive, hERG rescue inactive, KCNK9 block inactive, KCNQ1 block inactive and KCNQ1 pot inactive.
For O=c1[nH]c([N+](=O)[O-])nn1C(c1ccccc1)c1ccccc1 the results were Kir21 block inactive, KCNK3 block -10.1, hERG rescue inactive, KCNK9 block inactive, KCNQ1 block inactive, KCNQ1 pot inactive, KCNK3 confirm inactive and KCNK3 uninduced inactive.
CCOc1ccc(-c2nc(CSCC(=O)N3CCN(c4cccc(OC)c4)CC3)c(C)o2)cc1 was read as Kir21 block inactive, KCNK3 block -12.1, hERG rescue inactive, KCNK9 block inactive, KCNQ1 block inactive, KCNQ1 pot inactive, KCNK3 confirm 138.3 and KCNK3 uninduced 0.153.
CC1=C(C(=O)OC(C)C)C(c2cn(-c3ccccc3)nc2-c2cccs2)NC(=O)N1 (centres undefined) was read as Kir21 block inactive, KCNK3 block -9.45, hERG rescue inactive, KCNK9 block inactive, KCNQ1 block inactive, KCNQ1 pot inactive, KCNK3 confirm 87.0 and KCNK3 uninduced inactive.
`c1ccc(CSc2snnc2-c2ccccc2)cc1` gave Kir21 block inactive, KCNK3 block inactive, hERG rescue inactive, KCNK9 block inactive, KCNQ1 block inactive and KCNQ1 pot inactive.
